Reference: ChEMBL document CHEMBL3352152, “Indolylmethylene benzo[h]thiazolo[2,3-b]quinazolinones: synthesis, characterization and evaluation of anticancer and antimicrobial activities” (Bioorg Med Chem Lett, 2014)
pIC50: −log10 of the molar value.

Tests used:
Klebsiella pneumoniae [1] = assay: Antibacterial activity against Klebsiella pneumoniae MTCC 109 at 30 ug/ml after 24 hrs by agar well diffusion assay; assay type: functional; details: MTCC 109, 24 h, read-out: IZ
Outline: (§1)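 Agar well diffusion screen run in vitro against a bacterial panel: S. aureus and S. pyogenes (Gram-positive), P. aeruginosa and K. pneumoniae (Gram-negative). Streptomycin served as the reference standard drug.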

Streptococcus pyogenes [2] = assay: Antibacterial activity against Streptococcus pyogenes MTCC 1926 at 30 ug/ml after 24 hrs by agar well diffusion assay; assay type: functional; details: MTCC 1926, 24 h, read-out: IZ
Outline: (§2)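 Agar well diffusion screen against the two Gram-positive strains (S. aureus, S. pyogenes) and the two Gram-negative strains (P. aeruginosa, K. pneumoniae). Streptomycin was the reference drug. Activity was read as zone of inhibition (mm).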

Staphylococcus aureus [3] = assay: Antibacterial activity against Staphylococcus aureus MTCC 96 at 30 ug/ml after 24 hrs by agar well diffusion assay; assay type: functional; details: MTCC 96, 24 h, read-out: IZ; outline: as §1
Pseudomonas aeruginosa [4] = assay: Antibacterial activity against Pseudomonas aeruginosa MTCC 4673 at 30 ug/ml after 24 hrs by agar well diffusion assay; assay type: functional; details: MTCC 4673, 24 h, read-out: IZ; outline: as §2
Aspergillus parasiticus [5] = assay: Antifungal activity against Aspergillus parasiticus MTCC 8850 at 30 ug/ml after 48 hrs by agar well diffusion method; assay type: functional; details: MTCC 8850, 48 h, read-out: IZ
Outline: (§3)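 Antifungal screen by agar well diffusion against C. albicans, C. glabrata, A. niger and A. parasiticus. Clotrimazole was the standard drug. Activity was recorded as zone of inhibition (ZOI, mm).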

Candida albicans [6] = assay: Antifungal activity against Candida albicans MTCC 183 at 30 ug/ml after 48 hrs by agar well diffusion method; assay type: functional; details: MTCC 183, 48 h, read-out: IZ; outline: as §3
Nakaseomyces glabratus [7] = assay: Antifungal activity against Candida glabrata MTCC3019 at 30 ug/ml after 48 hrs by agar well diffusion method; assay type: functional; details: MTCC3019, 48 h, read-out: IZ; outline: as §3
Aspergillus niger [8] = assay: Antifungal activity against Aspergillus niger MTCC 282 at 30 ug/ml after 48 hrs by agar well diffusion method; assay type: functional; details: MTCC 282, 48 h, read-out: IZ; outline: as §3
Staphylococcus aureus [9] = assay: Antibacterial activity against Staphylococcus aureus MTCC 96 at 150 ug/ml after 24 hrs by agar well diffusion assay; assay type: functional; details: MTCC 96, 24 h, read-out: IZ; outline: as §2
HepG2 = assay: Anticancer activity against human HepG2 cells assessed as cell viability after 48 hrs by MTT microcultured tetrazolium assay; assay type: functional, cell-based; details: HepG2, 48 h
Outline: (§4)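 MTT-microcultured tetrazolium viability read-out in MCF-7 and HepG2 cells exposed to test samples. Surviving fraction was plotted against drug concentration to give survival curves, and IC50 was taken from these curves.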

Klebsiella pneumoniae [10] = assay: Antibacterial activity against Klebsiella pneumoniae MTCC 109 at 150 ug/ml after 24 hrs by agar well diffusion assay; assay type: functional; details: MTCC 109, 24 h, read-out: IZ; outline: as §2
Candida albicans [11] = assay: Antifungal activity against Candida albicans MTCC 183 at 150 ug/ml after 48 hrs by agar well diffusion method; assay type: functional; details: MTCC 183, 48 h, read-out: IZ; outline: as §3
MCF7 = assay: Anticancer activity against human MCF7 cells assessed as cell viability after 48 hrs by MTT microcultured tetrazolium assay; assay type: functional, cell-based; details: MCF7, 48 h; outline: as §4
Pseudomonas aeruginosa [12] = assay: Antibacterial activity against Pseudomonas aeruginosa MTCC 4673 at 150 ug/ml after 24 hrs by agar well diffusion assay; assay type: functional; details: MTCC 4673, 24 h, read-out: IZ; outline: as §2
Streptococcus pyogenes [13] = assay: Antibacterial activity against Streptococcus pyogenes MTCC 1926 at 150 ug/ml after 24 hrs by agar well diffusion assay; assay type: functional; details: MTCC 1926, 24 h, read-out: IZ; outline: as §2
Nakaseomyces glabratus [14] = assay: Antifungal activity against Candida glabrata MTCC3019 at 150 ug/ml after 48 hrs by agar well diffusion method; assay type: functional; details: MTCC3019, 48 h, read-out: IZ; outline: as §3
Aspergillus parasiticus [15] = assay: Antifungal activity against Aspergillus parasiticus MTCC 8850 at 150 ug/ml after 48 hrs by agar well diffusion method; assay type: functional; details: MTCC 8850, 48 h, read-out: IZ; outline: as §3
Aspergillus niger [16] = assay: Antifungal activity against Aspergillus niger MTCC 282 at 150 ug/ml after 48 hrs by agar well diffusion method; assay type: functional; details: MTCC 282, 48 h, read-out: IZ; outline: as §3

With CN[C@@H]1[C@H](O[C@H]2[C@H](O[C@H]3[C@H](O)[C@@H](O)[C@H](N=C(N)N)[C@@H](O)[C@@H]3N=C(N)N)O[C@@H](C)[C@]2(O)C=O)O[C@@H](CO)[C@H](O)[C@H]1O [STREPTOMYCIN] the zone of inhibition at 30 µg/mL (Klebsiella pneumoniae [1]) was 22 mm, the zone of inhibition at 30 µg/mL (Streptococcus pyogenes [2]) was 21 mm and the zone of inhibition at 30 µg/mL (Staphylococcus aureus [3]) was 22 mm. The zone of inhibition at 30 µg/mL (Pseudomonas aeruginosa [4]) was 20 mm.
Work on Clc1ccccc1C(c1ccccc1)(c1ccccc1)n1ccnc1 [CLOTRIMAZOLE] yielded a zone of inhibition at 30 µg/mL (Aspergillus parasiticus [5]) of 20 mm, a zone of inhibition at 30 µg/mL (Candida albicans [6]) of 24 mm and a zone of inhibition at 30 µg/mL (Nakaseomyces glabratus [7]) of 22 mm. It also gave a zone of inhibition at 30 µg/mL (Aspergillus niger [8]) of 20 mm.
COc1ccc(C2C3=C(N=c4s/c(=C\c5c[nH]c6ccc(Br)cc56)c(=O)n42)c2ccc(OC)cc2CC3)cc1 (stereo not drawn) showed a zone of inhibition at 150 µg/mL (Staphylococcus aureus [9]) of 8 mm, a pIC50 (HepG2) of 5.07 and a zone of inhibition at 150 µg/mL (Klebsiella pneumoniae [10]) of 8 mm. It also gave a zone of inhibition at 150 µg/mL (Candida albicans [11]) of 8 mm, a pIC50 (MCF7) of 5.11 and a zone of inhibition at 150 µg/mL (Pseudomonas aeruginosa [12]) of 8 mm. It also gave a zone of inhibition at 150 µg/mL (Streptococcus pyogenes [13]) of 8 mm, a zone of inhibition at 150 µg/mL (Nakaseomyces glabratus [14]) of 12 mm and a zone of inhibition at 150 µg/mL (Aspergillus parasiticus [15]) of 10 mm. The zone of inhibition at 150 µg/mL (Aspergillus niger [16]) was 8 mm.
